Results published in ChEMBL document CHEMBL4373651, “Indole compounds with N-ethyl morpholine moieties as CB2 receptor agonists for anti-inflammatory management of pain: synthesis and biological evaluation” (Medchemcomm, 2019).
Active and inactive are the calls of the source.

What was measured:
Rattus norvegicus [1] = experiment: (§1) Antiinflammatory hyperalgesic activity against complete freund's adjuvant-induced mechanical hyperalgesic Sprague-Dawley rat model assessed as paw withdraw latency at 0.0025 to 10 mg/kg, ip pretreated with CFA for 24 hrs followed by compound administration and measured at 24 hrs by analgesiometer analysis; format: functional, organism-based
In short: (§2)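 Male Sprague-Dawley rats, 180–200 g. Baseline mechanical paw withdrawal threshold taken with analgesiometer pressure on left hind paw, cut-off 250 g, endpoint complete withdrawal. Intraplantar 50% CFA (50 µL in 0.9% saline) under isoflurane. At 24 h, pre-drug threshold, then single i.p. dose of 0.0025–10 mg kg-1, antagonist combination or vehicle (2 mL kg-1). Thresholds read 1–24 h after dosing. % reversal = (post − pre)/(baseline − pre) × 100.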

Rattus norvegicus [2] = experiment: (§3) Antiinflammatory hyperalgesic activity against complete freund's adjuvant-induced mechanical hyperalgesic Sprague-Dawley rat model assessed as reduction in IL-1 beta production in paw skin at 10 mg/kg, ip pretreated with CFA for 24 hrs followed by compound and 1 mg/kg CB2 receptor antagonist, SR144528 administration and measured after 1 hr by ELISA; format: functional, organism-based
In short: (§4)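 Male Sprague-Dawley rats, 180–200 g, isoflurane anaesthesia. Left hind paw given intraplantar 50% CFA (50 µL in 0.9% saline), or saline. At 24 h, single i.p. dose of drug, antagonist, combination or vehicle (2 mL kg-1). 1 h after dosing, paw skin taken and homogenised in ice-cold buffer with protease inhibitor, then centrifuged. IL-1β, IL-6 and TNF-α in supernatant by ELISA. n = 6, one-way ANOVA with Tukey test.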

Cannabinoid receptor 2 = Cannabinoid receptor 2 (Homo sapiens, UniProt P34972); experiment: Agonist activity at human CB2 receptor expressed in CHO cells coexpressing Galpha16 assessed as reduction in forsklin-induced cAMP production incubated for 30 mins by cAMP Hunter assay based […] analysis; format: functional, cell-based; conditions: read-out: EC50
In short: (§5)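 CHO cells expressing human CB1 or CB2 with Gα16, seeded overnight at 37 °C. Test compounds in stimulation buffer with 1 mM IBMX, 0.25% BSA and forskolin, 30 min at 37 °C. Cells lysed, cAMP read by enzyme fragment complementation chemiluminescence kit. Triplicate per dilution. Efficacy relative to CP-55940 reference run twice per plate. EC50 from means.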

Rattus norvegicus [3] = experiment: as §3, with “TNF-alpha” for “IL-1 beta”, “0.1” for “10”, “compound” for “compound and 1 mg/kg CB2 receptor antagonist, SR144528”; format: functional, organism-based; in short: as §4
Rattus norvegicus [4] = experiment: as §3, with “IL-6” for “IL-1 beta”; format: functional, organism-based; in short: as §4
Cannabinoid receptor 1 = Cannabinoid receptor 1 (Homo sapiens, UniProt P21554); experiment: Agonist activity at human CB1 receptor expressed in CHO cells coexpressing Galpha16 assessed as reduction in forsklin-induced cAMP production incubated for 30 mins by cAMP Hunter assay based […] analysis; format: cell-based; conditions: read-out: EC50; in short: as §5
Rattus norvegicus [5] = experiment: as §3, with “as decrease” for “as reduction”, “and 0.5” for “and 1”, “mg/kg CB1” for “mg/kg CB2”, “antagonist, AM281” for “antagonist, SR144528”; format: functional, organism-based; in short: as §4
Rattus norvegicus [6] = experiment: as §3, with “decrease” for “reduction”, “compound” for “compound and 1 mg/kg CB2 receptor antagonist, SR144528”, “ELISA relative to control” for “ELISA”; format: functional; in short: as §4
[7] = Selectivity ratio of EC50 for human CB1 receptor expressed in CHO cells coexpressing Galpha16 to EC50 for human CB2 receptor expressed in CHO cells coexpressing Galpha16
In short: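 Ratio of EC50 values from the CB1 and CB2 cAMP assays in CHO-Gα16 cells: 30 min compound exposure at 37 °C with 1 mM IBMX and forskolin, chemiluminescent cAMP read-out, triplicates.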

Rattus norvegicus [8] = experiment: as §3, with “as decrease” for “as reduction”, “in TNF-alpha” for “in IL-1 beta”, “and 0.5” for “and 1”, “mg/kg CB1” for “mg/kg CB2”, “antagonist, AM281” for “antagonist, SR144528”; format: functional, organism-based; in short: as §4
Rattus norvegicus [9] = experiment: as §1, with “at” for “at 0.0025 to”, “compound and 1 mg/kg CB2 receptor antagonist, SR144528” for “compound”, “administration” for “administration and measured at 24 hrs”; format: functional, organism-based; in short: as §2
Rattus norvegicus [10] = experiment: as §3, with “decrease” for “reduction”, “IL-6” for “IL-1 beta”, “compound” for “compound and 1 mg/kg CB2 receptor antagonist, SR144528”, “ELISA relative to control” for “ELISA”; format: functional; in short: as §4
Rattus norvegicus [11] = experiment: Antiinflammatory hyperalgesic activity against ip dosed complete freund's adjuvant-induced mechanical hyperalgesic Sprague-Dawley rat model assessed as decrease in IL-6 production in paw skin pretreated with CFA for 24 hrs followed by compound administration and measured after 1 hr by ELISA; format: functional, organism-based; in short: as §4
Rattus norvegicus [12] = experiment: as §3, with “as decrease” for “as reduction”, “in IL-6” for “in IL-1 beta”, “and 0.5” for “and 1”, “mg/kg CB1” for “mg/kg CB2”, “antagonist, AM281” for “antagonist, SR144528”; format: functional, organism-based; in short: as §4
Rattus norvegicus [13] = experiment: (§6) Antiinflammatory hyperalgesic activity against complete freund's adjuvant-induced mechanical hyperalgesic Sprague-Dawley rat model assessed as reduction in IL-6 production in paw skin at 0.1 mg/kg, ip pretreated with CFA for 24 hrs followed by compound administration and measured after 1 hr by ELISA; format: functional, organism-based; in short: as §4
Rattus norvegicus [14] = experiment: Antiinflammatory hyperalgesic activity against complete freund's adjuvant-induced mechanical hyperalgesic Sprague-Dawley rat model assessed as increase in paw withdraw latency at 10 mg/kg, ip pretreated with CFA for 24 hrs followed by compound and 0.5 mg/kg CB1 receptor antagonist, AM281 administration by analgesiometer analysis; format: functional, organism-based; in short: as §2
Rattus norvegicus [15] = experiment: Antiinflammatory hyperalgesic activity against ip dosed complete freund's adjuvant-induced mechanical hyperalgesic Sprague-Dawley rat model assessed as increase in […] pretreated with CFA for 24 hrs followed by compound administration and measured at 1 hr by analgesiometer analysis; format: functional; in short: as §2
Rattus norvegicus [16] = experiment: as §1, with “assessed as increase in paw withdraw” for “assessed as paw withdraw”, “measured at 1 hr to 12 hrs by” for “measured at 24 hrs by”; format: functional, organism-based; in short: as §2
Rattus norvegicus [17] = experiment: Antiinflammatory hyperalgesic activity against ip dosed complete freund's adjuvant-induced mechanical hyperalgesic Sprague-Dawley rat model assessed as decrease in IL-1 beta production in paw skin pretreated with CFA for 24 hrs followed by compound administration and measured after 1 hr by ELISA; format: functional, organism-based; in short: as §4
Rattus norvegicus [18] = experiment: as §6, with “decrease” for “reduction”, “TNF alpha” for “IL-6”, “10” for “0.1”, “ELISA relative to control” for “ELISA”; format: functional; in short: as §4
Rattus norvegicus [19] = experiment: Antiinflammatory hyperalgesic activity against ip dosed complete freund's adjuvant-induced mechanical hyperalgesic Sprague-Dawley rat model assessed as decrease in TNF-alpha production in paw skin pretreated with CFA for 24 hrs followed by compound administration and measured after 1 hr by ELISA; format: functional, organism-based; in short: as §4
Rattus norvegicus [20] = experiment: as §6, with “IL-1 beta” for “IL-6”; format: functional, organism-based; in short: as §4
Rattus norvegicus [21] = experiment: as §3, with “TNF-alpha” for “IL-1 beta”; format: functional, organism-based; in short: as §4

Sequence of Cannabinoid receptor 2 (P34972 whole entry, the tested form may be a part): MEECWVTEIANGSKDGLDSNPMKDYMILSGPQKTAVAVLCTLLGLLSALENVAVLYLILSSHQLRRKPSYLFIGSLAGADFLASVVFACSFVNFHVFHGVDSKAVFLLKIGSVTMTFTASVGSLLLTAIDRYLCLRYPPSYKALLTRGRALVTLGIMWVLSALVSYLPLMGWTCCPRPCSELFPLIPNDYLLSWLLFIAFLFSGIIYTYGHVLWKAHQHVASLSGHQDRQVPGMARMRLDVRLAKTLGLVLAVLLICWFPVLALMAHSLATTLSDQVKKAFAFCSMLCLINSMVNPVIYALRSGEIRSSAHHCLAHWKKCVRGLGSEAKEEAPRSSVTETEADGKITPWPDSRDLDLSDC
Sequence of Cannabinoid receptor 1 (P21554 whole entry): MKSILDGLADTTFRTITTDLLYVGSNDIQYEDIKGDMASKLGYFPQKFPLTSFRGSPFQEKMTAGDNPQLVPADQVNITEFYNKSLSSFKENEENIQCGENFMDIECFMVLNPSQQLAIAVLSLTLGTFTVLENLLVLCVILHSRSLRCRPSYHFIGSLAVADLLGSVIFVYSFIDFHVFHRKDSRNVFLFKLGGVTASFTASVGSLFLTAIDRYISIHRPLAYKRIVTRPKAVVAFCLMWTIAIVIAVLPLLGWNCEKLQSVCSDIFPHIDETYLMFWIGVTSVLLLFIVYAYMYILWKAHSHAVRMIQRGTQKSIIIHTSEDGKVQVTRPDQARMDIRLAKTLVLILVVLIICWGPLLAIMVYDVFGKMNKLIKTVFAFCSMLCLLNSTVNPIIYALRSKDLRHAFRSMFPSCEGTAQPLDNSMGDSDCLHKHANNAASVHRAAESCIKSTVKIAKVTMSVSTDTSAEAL

In the case of Cc1c(CCN2CCOCC2)c2cc(F)ccc2n1C(=O)c1cccc(Cl)c1Cl, the Activity (Rattus norvegicus [1]) is reported as “inactive”, the Activity (Rattus norvegicus [2]) is reported as “inactive” and the EC50 (Cannabinoid receptor 2) is reported as 0.0189 µM. The Activity (Rattus norvegicus [3]) was “inactive”, the Activity (Rattus norvegicus [4]) was “inactive” and the EC50 (Cannabinoid receptor 1) was 29.2 µM. For the same molecule, the inhibition (Rattus norvegicus [5]) was “Active”, the “fold change (FC)” value (Rattus norvegicus [6]) was 1.3 and the “Ratio EC50” value [7] was >1000. The inhibition (Rattus norvegicus [8]) was “Active”, the Activity (Rattus norvegicus [9]) was “inactive” and the “fold change (FC)” value (Rattus norvegicus [10]) was 1.9. For the same molecule, the inhibition (Rattus norvegicus [11]) was “Dose-dependent effect”, the inhibition (Rattus norvegicus [12]) was “Active” and the Activity (Rattus norvegicus [13]) was “inactive”. The Activity (Rattus norvegicus [14]) was “Active”, the Activity (Rattus norvegicus [15]) was “Dose-dependent effect” and the ED50 (Rattus norvegicus [15]) was 1.1 mg/kg. For the same molecule, the Activity (Rattus norvegicus [16]) was “Active”, the inhibition (Rattus norvegicus [17]) was “Dose-dependent effect” and the “fold change (FC)” value (Rattus norvegicus [18]) was 1.1. For the same molecule, the inhibition (Rattus norvegicus [19]) was “Dose-dependent effect”, the Activity (Rattus norvegicus [20]) was “inactive” and the Activity (Rattus norvegicus [21]) was “inactive”.
